This note sets out measurements from ChEMBL document CHEMBL1138558, “Synthesis of some new 1,2,4-triazoles, their Mannich and Schiff bases and evaluation of their antimicrobial activities” (2009).

Active and inactive are the calls of the source. The calls are words filed in the database; no cut-off is given here.

The first test relates to Escherichia coli. The test can be described thus: Antimicrobial activity against Escherichia coli ATCC 25922 at 10 mg/mL after 18 hrs by agar-well diffusion method. In kind it is functional. The note with it: ATCC 25922, 18 h, read-out: IZ. The procedure, abridged:
(§1)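 Agar-well diffusion: each bacterium suspended in Mueller Hinton broth at about 10⁶ cfu/mL, flood-inoculated onto Mueller Hinton agar and dried. 5-mm wells were cut with a sterile cork-borer and filled with the test solution. Plates were incubated 18 h at 35 °C. The read-out was the diameter of the inhibition zone.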
Take `O=C(CSc1nnc(-c2ccncc2)n1-c1ccccc1)N/N=C/c1ccccc1O`: the zone of inhibition at 10000 µg/mL came to 30 mm.

With `Cc1ccc(N(C)c2nnc(CSc3nnc(-c4ccncc4)n3-c3ccccc3)s2)cc1`, the zone of inhibition at 10000 µg/mL was found to be 28 mm.

In the case of `CN1CCN(Cn2nc(-c3ccncc3)n(-c3ccccc3)c2=S)CC1`, the zone of inhibition at 10000 µg/mL turned out to be 24 mm.

Regarding `O=C(CSc1nnc(-c2ccncc2)n1-c1ccccc1)N/N=C/c1cccnc1`, the zone of inhibition at 10000 µg/mL turned out to be 8 mm.

As for `S=c1n(CNCCN2CCOCC2)nc(-c2ccncc2)n1-c1ccccc1`, the zone of inhibition at 10000 µg/mL stood at 20 mm.

For the compound `O=C(CSc1nnc(-c2ccncc2)n1-c1ccccc1)N/N=C/c1ccc(F)cc1`, the zone of inhibition at 10000 µg/mL is 30 mm.

In the case of `S=c1oc(CSc2nnc(-c3ccncc3)n2-c2ccccc2)nn1CNCCN1CCOCC1`, the zone of inhibition at 10000 µg/mL came to 6 mm.

Take `O=C(CSc1nnc(-c2ccncc2)n1-c1ccccc1)N/N=C/c1ccccn1`: the zone of inhibition at 10000 µg/mL came out at 42 mm.

With `CSc1nnc(-c2ccncc2)n1-c1ccccc1`, the zone of inhibition at 10000 µg/mL was found to be 30 mm.

A further test relates to Yersinia pseudotuberculosis. The test can be described thus: Antimicrobial activity against Yersinia pseudotuberculosis ATCC 911 at 10 mg/mL after 18 hrs by agar-well diffusion method. In kind it is functional.
Details: not given
The procedure, abridged:
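Bacteria suspended in Mueller Hinton broth at about 10⁶ cfu/mL, flood-inoculated onto Mueller Hinton agar and dried. Test substance placed into 5-mm wells bored with a sterile cork-borer. Incubation 18 h at 35 °C, then the inhibition zone around each well measured.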
For the compound `S=c1oc(CSc2nnc(-c3ccncc3)n2-c2ccccc2)nn1CNCCN1CCOCC1`, the “inhibition zone (IZ)” value is “inactive”.

Still in this test, the particulars now being: ATCC 911, 18 h, read-out: IZ.
For `O=C(CSc1nnc(-c2ccncc2)n1-c1ccccc1)N/N=C/c1ccccc1O`, the zone of inhibition at 10000 µg/mL worked out at 30 mm.

For `Cc1ccc(N(C)c2nnc(CSc3nnc(-c4ccncc4)n3-c3ccccc3)s2)cc1`, the zone of inhibition at 10000 µg/mL stood at 16 mm.

For `CN1CCN(Cn2nc(-c3ccncc3)n(-c3ccccc3)c2=S)CC1`, the zone of inhibition at 10000 µg/mL turned out to be 24 mm.

Take `O=C(CSc1nnc(-c2ccncc2)n1-c1ccccc1)N/N=C/c1cccnc1`: the zone of inhibition at 10000 µg/mL turned out to be 7 mm.

Regarding `S=c1n(CNCCN2CCOCC2)nc(-c2ccncc2)n1-c1ccccc1`, the zone of inhibition at 10000 µg/mL was found to be 22 mm.

Consider `O=C(CSc1nnc(-c2ccncc2)n1-c1ccccc1)N/N=C/c1ccc(F)cc1`, for which the zone of inhibition at 10000 µg/mL amounted to 25 mm.

For `O=C(CSc1nnc(-c2ccncc2)n1-c1ccccc1)N/N=C/c1ccccn1`, the zone of inhibition at 10000 µg/mL was found to be 30 mm.

On to `CSc1nnc(-c2ccncc2)n1-c1ccccc1`, for which the zone of inhibition at 10000 µg/mL came to 30 mm.

A further test deals with Pseudomonas aeruginosa. The test can be described thus: Antimicrobial activity against Pseudomonas aeruginosa ATCC 27853 at 10 mg/mL after 18 hrs by agar-well diffusion method. In kind it is functional.
Details: not given
Put shortly:
as §1
As to `O=C(CSc1nnc(-c2ccncc2)n1-c1ccccc1)N/N=C/c1cccnc1`, the “inhibition zone (IZ)” value is “inactive”.

As for `S=c1oc(CSc2nnc(-c3ccncc3)n2-c2ccccc2)nn1CNCCN1CCOCC1`, the “inhibition zone (IZ)” value was “inactive”.

Still in this test, the particulars now being: ATCC 27853, 18 h, read-out: IZ.
For `O=C(CSc1nnc(-c2ccncc2)n1-c1ccccc1)N/N=C/c1ccccc1O`, the zone of inhibition at 10000 µg/mL was 30 mm.

Regarding `Cc1ccc(N(C)c2nnc(CSc3nnc(-c4ccncc4)n3-c3ccccc3)s2)cc1`, the zone of inhibition at 10000 µg/mL was determined as 15 mm.

With `CN1CCN(Cn2nc(-c3ccncc3)n(-c3ccccc3)c2=S)CC1`, the zone of inhibition at 10000 µg/mL is 30 mm.

With `S=c1n(CNCCN2CCOCC2)nc(-c2ccncc2)n1-c1ccccc1`, the zone of inhibition at 10000 µg/mL amounted to 14 mm.

`O=C(CSc1nnc(-c2ccncc2)n1-c1ccccc1)N/N=C/c1ccc(F)cc1`: the zone of inhibition at 10000 µg/mL stood at 38 mm.

For the compound `O=C(CSc1nnc(-c2ccncc2)n1-c1ccccc1)N/N=C/c1ccccn1`, the zone of inhibition at 10000 µg/mL was found to be 40 mm.

As for `CSc1nnc(-c2ccncc2)n1-c1ccccc1`, the zone of inhibition at 10000 µg/mL was 30 mm.

In the next test the test system is Enterococcus faecalis. The test can be described thus: Antimicrobial activity against Enterococcus faecalis ATCC 29212 at 10 mg/mL after 18 hrs by agar-well diffusion method. In kind it is functional.
Details: not given
Put shortly:
as §1
Regarding `O=C(CSc1nnc(-c2ccncc2)n1-c1ccccc1)N/N=C/c1cccnc1`, the “inhibition zone (IZ)” value is “inactive”.

As to `S=c1oc(CSc2nnc(-c3ccncc3)n2-c2ccccc2)nn1CNCCN1CCOCC1`, the “inhibition zone (IZ)” value is “inactive”.

Still in this test, the particulars now being: ATCC 29212, 18 h, read-out: IZ.
Take `O=C(CSc1nnc(-c2ccncc2)n1-c1ccccc1)N/N=C/c1ccccc1O`: the zone of inhibition at 10000 µg/mL came out at 30 mm.

Consider `Cc1ccc(N(C)c2nnc(CSc3nnc(-c4ccncc4)n3-c3ccccc3)s2)cc1`, for which the zone of inhibition at 10000 µg/mL worked out at 7 mm.

Turning to `CN1CCN(Cn2nc(-c3ccncc3)n(-c3ccccc3)c2=S)CC1`, the zone of inhibition at 10000 µg/mL is 28 mm.

Regarding `S=c1n(CNCCN2CCOCC2)nc(-c2ccncc2)n1-c1ccccc1`, the zone of inhibition at 10000 µg/mL was determined as 16 mm.

In the case of `O=C(CSc1nnc(-c2ccncc2)n1-c1ccccc1)N/N=C/c1ccc(F)cc1`, the zone of inhibition at 10000 µg/mL amounted to 30 mm.

On to `O=C(CSc1nnc(-c2ccncc2)n1-c1ccccc1)N/N=C/c1ccccn1`, for which the zone of inhibition at 10000 µg/mL came out at 20 mm.

As for `CSc1nnc(-c2ccncc2)n1-c1ccccc1`, the zone of inhibition at 10000 µg/mL amounted to 30 mm.

For another test, the system named is Staphylococcus aureus. As to the kind of experiment: Antimicrobial activity against Staphylococcus aureus ATCC 25923 at 10 mg/mL after 18 hrs by agar-well diffusion method.
Details: not given
In kind it is functional. The procedure, abridged: as §1
Turning to `O=C(CSc1nnc(-c2ccncc2)n1-c1ccccc1)N/N=C/c1cccnc1`, the “inhibition zone (IZ)” value was “inactive”.

Take `S=c1oc(CSc2nnc(-c3ccncc3)n2-c2ccccc2)nn1CNCCN1CCOCC1`: the “inhibition zone (IZ)” value was “inactive”.

Still in this test, the particulars now being: ATCC 25923, 18 h, read-out: IZ.
In the case of `O=C(CSc1nnc(-c2ccncc2)n1-c1ccccc1)N/N=C/c1ccccc1O`, the zone of inhibition at 10000 µg/mL worked out at 25 mm.

In the case of `Cc1ccc(N(C)c2nnc(CSc3nnc(-c4ccncc4)n3-c3ccccc3)s2)cc1`, the zone of inhibition at 10000 µg/mL is 22 mm.

Regarding `CN1CCN(Cn2nc(-c3ccncc3)n(-c3ccccc3)c2=S)CC1`, the zone of inhibition at 10000 µg/mL turned out to be 24 mm.

Consider `S=c1n(CNCCN2CCOCC2)nc(-c2ccncc2)n1-c1ccccc1`, for which the zone of inhibition at 10000 µg/mL was found to be 21 mm.

Consider `O=C(CSc1nnc(-c2ccncc2)n1-c1ccccc1)N/N=C/c1ccc(F)cc1`, for which the zone of inhibition at 10000 µg/mL is 30 mm.

Regarding `O=C(CSc1nnc(-c2ccncc2)n1-c1ccccc1)N/N=C/c1ccccn1`, the zone of inhibition at 10000 µg/mL was found to be 24 mm.

Take `CSc1nnc(-c2ccncc2)n1-c1ccccc1`: the zone of inhibition at 10000 µg/mL was determined as 25 mm.

Another test concerns Bacillus cereus. The test can be described thus: Antimicrobial activity against Bacillus cereus 702 Roma at 10 mg/mL after 18 hrs by agar-well diffusion method.
Details: not given
In kind it is functional. Put shortly: as §1
Take `O=C(CSc1nnc(-c2ccncc2)n1-c1ccccc1)N/N=C/c1cccnc1`: the “inhibition zone (IZ)” value is “inactive”.

In the case of `S=c1oc(CSc2nnc(-c3ccncc3)n2-c2ccccc2)nn1CNCCN1CCOCC1`, the “inhibition zone (IZ)” value is “inactive”.

Staying with this test, now noted: read-out: IZ.
Consider `O=C(CSc1nnc(-c2ccncc2)n1-c1ccccc1)N/N=C/c1ccccc1O`, for which the zone of inhibition at 10000 µg/mL is 25 mm.

Regarding `Cc1ccc(N(C)c2nnc(CSc3nnc(-c4ccncc4)n3-c3ccccc3)s2)cc1`, the zone of inhibition at 10000 µg/mL came out at 17 mm.

Regarding `CN1CCN(Cn2nc(-c3ccncc3)n(-c3ccccc3)c2=S)CC1`, the zone of inhibition at 10000 µg/mL is 23 mm.

Regarding `S=c1n(CNCCN2CCOCC2)nc(-c2ccncc2)n1-c1ccccc1`, the zone of inhibition at 10000 µg/mL was determined as 15 mm.

`O=C(CSc1nnc(-c2ccncc2)n1-c1ccccc1)N/N=C/c1ccc(F)cc1`: the zone of inhibition at 10000 µg/mL is 23 mm.

On to `O=C(CSc1nnc(-c2ccncc2)n1-c1ccccc1)N/N=C/c1ccccn1`, for which the zone of inhibition at 10000 µg/mL came out at 20 mm.

`CSc1nnc(-c2ccncc2)n1-c1ccccc1`: the zone of inhibition at 10000 µg/mL came out at 30 mm.

A further test deals with Candida tropicalis. The test can be described thus: Antimicrobial activity against Candida tropicalis ATCC 13803 at 10 mg/mL after 18 hrs by agar-well diffusion method. In kind it is functional.
Details: not given
The procedure, abridged:
(§2)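 Candida cultures were suspended in Mueller Hinton broth at about 10⁶ cfu/mL, flood-inoculated onto Sabouraud dextrose agar and dried. Test solution was loaded into 5-mm wells bored in the agar. Plates were incubated 18 h at 35 °C, and activity was scored as the inhibition zone around each well.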
On to `O=C(CSc1nnc(-c2ccncc2)n1-c1ccccc1)N/N=C/c1ccccc1O`, for which the “inhibition zone (IZ)” value was “inactive”.

In the case of `Cc1ccc(N(C)c2nnc(CSc3nnc(-c4ccncc4)n3-c3ccccc3)s2)cc1`, the “inhibition zone (IZ)” value was “inactive”.

Consider `CN1CCN(Cn2nc(-c3ccncc3)n(-c3ccccc3)c2=S)CC1`, for which the “inhibition zone (IZ)” value was “inactive”.

In the case of `O=C(CSc1nnc(-c2ccncc2)n1-c1ccccc1)N/N=C/c1cccnc1`, the “inhibition zone (IZ)” value is “inactive”.

`S=c1n(CNCCN2CCOCC2)nc(-c2ccncc2)n1-c1ccccc1`: the “inhibition zone (IZ)” value is “inactive”.

For the compound `O=C(CSc1nnc(-c2ccncc2)n1-c1ccccc1)N/N=C/c1ccc(F)cc1`, the “inhibition zone (IZ)” value was “inactive”.

With `S=c1oc(CSc2nnc(-c3ccncc3)n2-c2ccccc2)nn1CNCCN1CCOCC1`, the “inhibition zone (IZ)” value was “inactive”.

As to `O=C(CSc1nnc(-c2ccncc2)n1-c1ccccc1)N/N=C/c1ccccn1`, the “inhibition zone (IZ)” value was “inactive”.

Still in this test, the particulars now being: ATCC 13803, 18 h, read-out: IZ.
With `CSc1nnc(-c2ccncc2)n1-c1ccccc1`, the zone of inhibition at 10000 µg/mL is 9 mm.

The subject of another test is Candida albicans. The test can be described thus: Antimicrobial activity against Candida albicans ATCC 60193 at 10 mg/mL after 18 hrs by agar-well diffusion method. In kind it is functional.
Details: not given
The procedure, abridged: as §2
Regarding `O=C(CSc1nnc(-c2ccncc2)n1-c1ccccc1)N/N=C/c1ccccc1O`, the “inhibition zone (IZ)” value is “inactive”.

Consider `Cc1ccc(N(C)c2nnc(CSc3nnc(-c4ccncc4)n3-c3ccccc3)s2)cc1`, for which the “inhibition zone (IZ)” value is “inactive”.

Consider `CN1CCN(Cn2nc(-c3ccncc3)n(-c3ccccc3)c2=S)CC1`, for which the “inhibition zone (IZ)” value was “inactive”.

Regarding `O=C(CSc1nnc(-c2ccncc2)n1-c1ccccc1)N/N=C/c1cccnc1`, the “inhibition zone (IZ)” value is “inactive”.

With `S=c1n(CNCCN2CCOCC2)nc(-c2ccncc2)n1-c1ccccc1`, the “inhibition zone (IZ)” value is “inactive”.

Take `O=C(CSc1nnc(-c2ccncc2)n1-c1ccccc1)N/N=C/c1ccc(F)cc1`: the “inhibition zone (IZ)” value is “inactive”.

In the case of `S=c1oc(CSc2nnc(-c3ccncc3)n2-c2ccccc2)nn1CNCCN1CCOCC1`, the “inhibition zone (IZ)” value is “inactive”.

Take `O=C(CSc1nnc(-c2ccncc2)n1-c1ccccc1)N/N=C/c1ccccn1`: the “inhibition zone (IZ)” value was “inactive”.

The same test, now with this note: ATCC 60193, 18 h, read-out: IZ.
Consider `CSc1nnc(-c2ccncc2)n1-c1ccccc1`, for which the zone of inhibition at 10000 µg/mL turned out to be 9 mm.
